Laboratory results as given in ChEMBL document CHEMBL1240354, “Efficacy of posaconazole against three clinical Aspergillus fumigatus isolates with mutations in the cyp51A gene” (Antimicrob Agents Chemother, 2010).
Converted amounts (≈) assume the structure as drawn.

Columns and labels:
[1] = tested on: Aspergillus fumigatus; assay: Antifungal activity against Aspergillus fumigatus isolate AZN 8196 harboring wild type Cyp51A protein by broth microdilution method; format: functional
How it was run: (§1)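 Broth microdilution followed CLSI M38A. Isolates were stored in 10% glycerol broth at −80°C and revived on Sabouraud dextrose agar with 0.02% chloramphenicol for 5 to 7 days at 35°C before testing.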

[2] = tested on: Aspergillus fumigatus; assay: Antifungal activity against Aspergillus fumigatus isolate V28-77 harboring M220I mutation in Cyp51A protein by broth microdilution method; format: functional; how it was run: as §1
[3] = tested on: Aspergillus fumigatus; assay: Antifungal activity against Aspergillus fumigatus isolate V52-35 harboring TR L98H mutation in Cyp51A protein by broth microdilution method; format: functional; how it was run: as §1
[4] = tested on: Aspergillus fumigatus; assay: Antifungal activity against Aspergillus fumigatus isolate V59-73 harboring G54W mutation in Cyp51A protein by broth microdilution method; format: functional; how it was run: as §1
[5] = AUC in CD1 mouse infected with wild type Aspergillus fumigatus at 1 mg/kg, po qd for 14 days measured after 24 hrs post last dose by HPLC analysis; format: ADME, organism-based; parameters: time < 24 hr, dose 1 mg/kg, route oral; settings: plasma
How it was run: (§2)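 Female CD-1 mice (4-5 weeks, 20-22 g) were infected via the lateral tail vein with the wild-type isolate. Oral posaconazole was given once daily from 24 h. On treatment day 2, orbital blood was taken predose and 0.5-24 h postdose, 3 mice per time point. Plasma was assayed by HPLC-fluorescence. Cmax was observed directly. AUC0–24 used the log-linear trapezoidal rule, and CL = dose/AUC0–24.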

[6] = AUC in CD1 mouse infected with wild type Aspergillus fumigatus at 4 mg/kg, po qd for 14 days measured after 24 hrs post last dose by HPLC analysis; format: ADME, organism-based; parameters: time < 24 hr, dose 4 mg/kg, route oral; settings: plasma; how it was run: as §2
[7] = AUC in CD1 mouse infected with wild type Aspergillus fumigatus at 16 mg/kg, po qd for 14 days measured after 24 hrs post last dose by HPLC analysis; format: ADME, organism-based; parameters: time < 24 hr, dose 16 mg/kg, route oral; settings: plasma; how it was run: as §2
[8] = AUC in CD1 mouse infected with wild type Aspergillus fumigatus at 64 mg/kg, po qd for 14 days measured after 24 hrs post last dose by HPLC analysis; format: ADME, organism-based; parameters: time < 24 hr, dose 64 mg/kg, route oral; settings: plasma; how it was run: as §2
[9] = tested on: Mus musculus; assay: Dose normalised AUC in CD1 mouse infected with wild type Aspergillus fumigatus at 1 mg/kg, po qd for 14 days measured after 24 hrs post last dose by HPLC analysis; format: ADME, organism-based; parameters: time < 24 hr, dose 1 mg/kg, route oral; settings: in vivo; how it was run: as §2
[10] = tested on: Mus musculus; assay: Dose normalised AUC in CD1 mouse infected with wild type Aspergillus fumigatus at 4 mg/kg, po qd for 14 days measured after 24 hrs post last dose by HPLC analysis; format: ADME, organism-based; parameters: time < 24 hr, dose 4 mg/kg, route oral; settings: in vivo; how it was run: as §2
[11] = tested on: Mus musculus; assay: Dose normalised AUC in CD1 mouse infected with wild type Aspergillus fumigatus at 16 mg/kg, po qd for 14 days measured after 24 hrs post last dose by HPLC analysis; format: ADME, organism-based; parameters: time < 24 hr, dose 16 mg/kg, route oral; settings: in vivo; how it was run: as §2
[12] = tested on: Mus musculus; assay: Dose normalised AUC in CD1 mouse infected with wild type Aspergillus fumigatus at 64 mg/kg, po qd for 14 days measured after 24 hrs post last dose by HPLC analysis; format: ADME, organism-based; parameters: time < 24 hr, dose 64 mg/kg, route oral; settings: in vivo; how it was run: as §2
[13] = Apparent oral clearance in CD1 mouse infected with wild type Aspergillus fumigatus at 1 mg/kg, po qd for 14 days measured after 24 hrs post last dose by HPLC analysis; format: ADME, organism-based; parameters: dose 1 mg/kg, route oral; settings: in vivo; how it was run: as §2
[14] = Apparent oral clearance in CD1 mouse infected with wild type Aspergillus fumigatus at 4 mg/kg, po qd for 14 days measured after 24 hrs post last dose by HPLC analysis; format: ADME, organism-based; parameters: dose 4 mg/kg, route oral; settings: in vivo; how it was run: as §2
[15] = Apparent oral clearance in CD1 mouse infected with wild type Aspergillus fumigatus at 16 mg/kg, po qd for 14 days measured after 24 hrs post last dose by HPLC analysis; format: ADME, organism-based; parameters: dose 16 mg/kg, route oral; settings: in vivo; how it was run: as §2
[16] = Apparent oral clearance in CD1 mouse infected with wild type Aspergillus fumigatus at 64 mg/kg, po qd for 14 days measured after 24 hrs post last dose by HPLC analysis; format: ADME, organism-based; parameters: dose 64 mg/kg, route oral; settings: in vivo; how it was run: as §2
[17] = Plasma concentration in CD1 mouse infected with wild type Aspergillus fumigatus at 1 mg/kg, […] by HPLC analysis; format: ADME, organism-based; parameters: dose 1 mg/kg, route oral; settings: po
[18] = Plasma concentration in CD1 mouse infected with wild type Aspergillus fumigatus at 4 mg/kg, […] by HPLC analysis; format: ADME, organism-based; parameters: dose 4 mg/kg, route oral; settings: po
[19] = Plasma concentration in CD1 mouse infected with wild type Aspergillus fumigatus at 16 mg/kg, […] by HPLC analysis; format: ADME, organism-based; parameters: dose 16 mg/kg, route oral; settings: po
[20] = Plasma concentration in CD1 mouse infected with wild type Aspergillus fumigatus at 64 mg/kg, […] by HPLC analysis; format: ADME, organism-based; parameters: dose 64 mg/kg, route oral; settings: po
[21] = Cmax in CD1 mouse infected with wild type Aspergillus fumigatus at 1 mg/kg, po qd for 14 days measured after 24 hrs post last dose by HPLC analysis; format: ADME, organism-based; parameters: dose 1 mg/kg, route oral; settings: in vivo; how it was run: as §2
[22] = Cmax in CD1 mouse infected with wild type Aspergillus fumigatus at 4 mg/kg, po qd for 14 days measured after 24 hrs post last dose by HPLC analysis; format: ADME, organism-based; parameters: dose 4 mg/kg, route oral; settings: in vivo; how it was run: as §2
[23] = Cmax in CD1 mouse infected with wild type Aspergillus fumigatus at 16 mg/kg, po qd for 14 days measured after 24 hrs post last dose by HPLC analysis; format: ADME, organism-based; parameters: dose 16 mg/kg, route oral; settings: in vivo; how it was run: as §2
[24] = Cmax in CD1 mouse infected with wild type Aspergillus fumigatus at 64 mg/kg, po qd for 14 days measured after 24 hrs post last dose by HPLC analysis; format: ADME, organism-based; parameters: dose 64 mg/kg, route oral; settings: in vivo; how it was run: as §2
[25] = Tmax in CD1 mouse infected with wild type Aspergillus fumigatus at 1 mg/kg, […] by HPLC analysis; format: ADME, organism-based; parameters: dose 1 mg/kg, route oral; settings: in vivo, po
[26] = Tmax in CD1 mouse infected with wild type Aspergillus fumigatus at 4 mg/kg, […] by HPLC analysis; format: ADME, organism-based; parameters: dose 4 mg/kg, route oral; settings: in vivo, po
[27] = Tmax in CD1 mouse infected with wild type Aspergillus fumigatus at 16 mg/kg, […] by HPLC analysis; format: ADME, organism-based; parameters: dose 16 mg/kg, route oral; settings: in vivo, po
[28] = Tmax in CD1 mouse infected with wild type Aspergillus fumigatus at 64 mg/kg, […] by HPLC analysis; format: ADME, organism-based; parameters: dose 64 mg/kg, route oral; settings: in vivo, po
[29] = tested on: Aspergillus fumigatus; assay: Ratio of AUC to MIC for wild type Aspergillus fumigatus infected in CD1 mouse; format: functional
How it was run: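 The ratio was calculated as AUC0–24 from the mouse PK study (oral posaconazole once daily, 1 to 64 mg/kg) divided by the CLSI M38A broth microdilution MIC.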

[30] = tested on: Aspergillus fumigatus; assay: Antifungal activity against wild type Aspergillus fumigatus infected in CD1 mouse assessed as increase in mouse survival rate administered orally qd for 14 days measured on day 15 post fungal infection; format: functional, organism-based
How it was run: (§3)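 Female CD-1 mice (4-5 weeks, 20-25 g, 11 per group) received an LD90 conidial inoculum of each isolate IV via the tail vein. Conidia were harvested in PBS/0.1% Tween 80, gauze-filtered and hemacytometer-counted. Posaconazole oral solution (1, 4, 16, 64 mg/kg) was given by gavage once daily for 14 days from 24 h post-infection; controls received saline. Survival was compared by log rank test, with survivors euthanized on day 15.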

[31] = tested on: Aspergillus fumigatus; assay: Antifungal activity against Aspergillus fumigatus isolate V52-35 harboring TR L98H mutation in Cyp51A protein infected in CD1 mouse assessed as increase in mouse survival rate administered orally qd for 14 days measured on day 15 post fungal infection; format: functional, organism-based; how it was run: as §3
[32] = tested on: Aspergillus fumigatus; assay: Antifungal activity against Aspergillus fumigatus isolate V28-77 harboring M220I mutation in Cyp51A protein infected in CD1 mouse assessed as increase in mouse survival rate administered orally qd for 14 days measured on day 15 post fungal infection; format: functional, organism-based; how it was run: as §3
[33] = tested on: Aspergillus fumigatus; assay: Antifungal activity against Aspergillus fumigatus isolate V59-73 harboring G54W mutation in Cyp51A protein infected in CD1 mouse assessed as increase in mouse survival rate administered orally qd for 14 days measured on day 15 post fungal infection; format: functional; how it was run: as §3
[34] = tested on: Aspergillus fumigatus; assay: Antifungal activity against Aspergillus fumigatus isolate V28-77 harboring M220I mutation in Cyp51A protein infected in CD1 mouse assessed as 50% effective pharmacodynamic index administered orally qd for 14 days measured post last dose; format: functional
How it was run: (§4)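 EI50 came from fitting a variable-slope Hill equation to AUC0–24/MIC ratio versus 14-day survival. AUCs were taken from the PK study in wild-type-infected mice at each dose (1-64 mg/kg oral, once daily). Ratios were log10-transformed before analysis.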

[35] = tested on: Aspergillus fumigatus; assay: Antifungal activity against Aspergillus fumigatus isolate V52-35 harboring TR L98H mutation in Cyp51A protein infected in CD1 mouse assessed as 50% effective pharmacodynamic index administered orally qd for 14 days measured post last dose; format: functional; how it was run: as §4

## CC[C@@H]([C@H](C)O)n1ncn(-c2ccc(N3CCN(c4ccc(OC[C@@H]5CO[C@@](Cn6cncn6)(c6ccc(F)cc6F)C5)cc4)CC3)cc2)c1=O [POSACONAZOLE]
[1]
  MIC: 0.031 µg/mL (≈ 0.0442 µM)
[2]
  MIC: 0.5 µg/mL (≈ 0.713 µM)
[3]
  MIC: 0.5 µg/mL (≈ 0.713 µM)
[4]
  MIC: > 16 µg/mL
[5]
  AUC at 24 h: 10.2 µg·h/mL
[6]
  AUC at 24 h: 45.1 µg·h/mL
[7]
  AUC at 24 h: 159 µg·h/mL
[8]
  AUC at 24 h: 297 µg·h/mL
[9]
  AUC: 10.2 kg·h/L
[10]
  AUC: 11.3 kg·h/L
[11]
  AUC: 9.96 kg·h/L
[12]
  AUC: 4.64 kg·h/L
[13]
  CL/F: 1.67 mL/min/kg
[14]
  CL/F: 1.5 mL/min/kg
[15]
  CL/F: 1.67 mL/min/kg
[16]
  CL/F: 3.67 mL/min/kg
[17]
  concentration: 110 ng/mL
[18]
  concentration: 940 ng/mL
[19]
  concentration: 2700 ng/mL
[20]
  concentration: 9330 ng/mL
[21]
  Cmax: 980 ng/mL
[22]
  Cmax: 3110 ng/mL
[23]
  Cmax: 9030 ng/mL
[24]
  Cmax: 17800 ng/mL
[25]
  Tmax: 4 h
[26]
  Tmax: 2 h
[27]
  Tmax: 8 h
[28]
  Tmax: 8 h
[29]
  RatioAUC/MIC: 1000
[30]
  Activity: Dose-dependent effect
[31]
  Activity: Dose-dependent effect
[32]
  Activity: Dose-dependent effect
[33]
  Activity: Dose-dependent effect
[33]; isolate V59-73, po
  ED50: 29 mg/kg
[34]
  Activity: 321
[35]
  Activity: 321

## CC[C@H](C)C[C@H](C)CCCCCCCCC(=O)N[C@H]1C[C@@H](O)[C@@H](NCCN)NC(=O)[C@@H]2[C@@H](O)CCN2C(=O)[C@H]([C@H](O)CCN)NC(=O)[C@H]([C@H](O)[C@@H](O)c2ccc(O)cc2)NC(=O)[C@@H]2C[C@@H](O)CN2C(=O)[C@H]([C@@H](C)O)NC1=O [CASPOFUNGIN]
[1]; read-out: MEC
  minimal effective concentration: 0.25 µg/mL
[2]; read-out: MEC
  minimal effective concentration: 0.25 µg/mL
[3]; read-out: MEC
  minimal effective concentration: 0.25 µg/mL
[4]; read-out: MEC
  minimal effective concentration: 0.25 µg/mL

## C[C@@H](c1ncncc1F)[C@](O)(Cn1cncn1)c1ccc(F)cc1F [VORICONAZOLE]
[1]
  MIC: 0.25 µg/mL (≈ 0.716 µM)
[2]
  MIC: 0.25 µg/mL (≈ 0.716 µM)
[3]
  MIC: 2 µg/mL (≈ 5.73 µM)
[4]
  MIC: 0.125 µg/mL (≈ 0.358 µM)

## CCC(C)n1ncn(-c2ccc(N3CCN(c4ccc(OCC5COC(Cn6cncn6)(c6ccc(Cl)cc6Cl)O5)cc4)CC3)cc2)c1=O (configuration not stated) [ITRACONAZOLE]
[1]
  MIC: 0.125 µg/mL (≈ 0.177 µM)
[2]
  MIC: > 16 µg/mL
[3]
  MIC: > 16 µg/mL
[4]
  MIC: > 16 µg/mL

## C[C@@H]1[C@H](O)[C@@H](C)/C=C/C=C/C=C/C=C/C=C/C=C/C=C/[C@H](O[C@@H]2O[C@H](C)[C@@H](O)[C@H](N)[C@@H]2O)C[C@@H]2O[C@](O)(C[C@@H](O)C[C@@H](O)[C@H](O)CC[C@@H](O)C[C@@H](O)CC(=O)O[C@H]1C)C[C@H](O)[C@H]2C(=O)O [AMPHOTERICIN B]
[1]
  MIC: 0.5 µg/mL (≈ 0.541 µM)
[2]
  MIC: 0.5 µg/mL (≈ 0.541 µM)
[3]
  MIC: 0.5 µg/mL (≈ 0.541 µM)
[4]
  MIC: 0.5 µg/mL (≈ 0.541 µM)
